Reference: ChEMBL document CHEMBL1145905, “Design and synthesis of novel dimeric morphinan ligands for kappa and micro opioid receptors” (J Med Chem, 2003)
Active and inactive are the calls of the source. No cut-off for these calls is given here.

Legend:
[1] = biological target: Delta-type opioid receptor (Homo sapiens, UniProt P41143); assay: Inhibitory activity against Opioid receptor delta 1 in chinese Hamster Ovary (CHO) cell membranes was determined using [3H]naltrindole radioligand
[2] = biological target: T1, Kappa-type opioid receptor (Homo sapiens, UniProt P41145); assay: Percent maximal stimulation in [35S]-GTP-gamma S binding assay mediated by the Opioid receptor kappa 1 in chinese Hamster Ovary (CHO)membranes; type: functional
[3] = biological target: T1, Kappa-type opioid receptor; assay: Inhibitory activity against Opioid receptor kappa 1 in chinese Hamster Ovary (CHO) cell membranes was determined using [3H]U-69593 radioligand
[4] = biological target: Opioid receptors; delta & kappa (Homo sapiens) (UniProt P41145+P41143); assay: Selective inhibitory activity was determined against kappa & delta opioid receptor in chinese Hamster Ovary (CHO) cell membranes
[5] = biological target: Opioid receptors; mu & kappa (Homo sapiens) (UniProt P41145+P35372); assay: Selective inhibitory activity was determined against kappa & mu opioid receptor in chinese Hamster Ovary (CHO) cell membranes
[6] = biological target: T1, Kappa-type opioid receptor; assay: Inhibitory activity in stimulating [35S]-GTP-gamma S binding mediated by the Opioid receptor kappa 1 in chinese Hamster Ovary (CHO) cell membranes was determined; type: functional
Mu-type opioid receptor [7] = biological target: T2, Mu-type opioid receptor (Homo sapiens, UniProt P35372); assay: Inhibitory activity against Opioid receptor mu 1 in chinese Hamster Ovary (CHO) cells membranes was determined using [3H]-DAMGO radioligand; type: cell-based
Mu-type opioid receptor [8] = biological target: T2, Mu-type opioid receptor; assay: Inhibitory activity was determined in stimulating [35S]-GTP-gamma S binding mediated by the Opioid receptor mu 1 in chinese Hamster Ovary (CHO)membranes
Mu-type opioid receptor [9] = biological target: T2, Mu-type opioid receptor
[10] = biological target: T1, Kappa-type opioid receptor; assay: Maximal percent inhibitory activity in stimulating [35S]-GTP-gamma S binding mediated by the Opioid receptor kappa 1 in chinese Hamster Ovary (CHO) cell membranes; No Effect; type: functional
Summary of the method: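 Antagonist mode: human κ-CHO membranes (15 μg protein) with 100 nM U50,488 plus varying compound concentrations, 3 μM GDP, […] [35S]GTPγS, 60 min at 30 °C, pH 7.4 buffer with Mg2+/NaCl/EGTA; filtration, counting.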

Mu-type opioid receptor [11] = biological target: T2, Mu-type opioid receptor; assay: Maximal percent inhibitory activity was determined in stimulating [35S]-GTP-gamma S binding mediated by the Opioid receptor mu 1 in chinese Hamster Ovary (CHO) cell membranes
Summary of the method: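 Antagonist mode: human μ-CHO membranes (7.5 μg protein) with 200 nM DAMGO plus varying compound concentrations, 3 μM GDP, […] [35S]GTPγS, 60 min at 30 °C, pH 7.4 buffer with Mg2+/NaCl/EGTA; filtration, counting.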

Mu-type opioid receptor [12] = biological target: T2, Mu-type opioid receptor; assay: Percent maximal stimulation in [35S]-GTP-gamma S binding assay mediated by the Opioid receptor mu 1 in chinese Hamster Ovary (CHO)membranes
[13] = biological target: T1, Kappa-type opioid receptor; assay: Inhibitory activity in stimulating [35S]-GTP-gamma S binding mediated by the Opioid receptor kappa 1 in chinese Hamster Ovary (CHO) cell membranes; type: functional
Summary of the method: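 Antagonist mode: membranes of CHO cells stably expressing human κ receptor (15 µg protein/tube) incubated with varying compound concentrations plus 100 nM U50,488, 60 min at 30 °C, in Tris/MgCl2/NaCl/EGTA buffer pH 7.4 with 3 µM GDP and [35S]GTPγS. Filtration, scintillation counting. Nonspecific binding with 10 µM GTPγS.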

Sequence of Delta-type opioid receptor (P41143 whole entry): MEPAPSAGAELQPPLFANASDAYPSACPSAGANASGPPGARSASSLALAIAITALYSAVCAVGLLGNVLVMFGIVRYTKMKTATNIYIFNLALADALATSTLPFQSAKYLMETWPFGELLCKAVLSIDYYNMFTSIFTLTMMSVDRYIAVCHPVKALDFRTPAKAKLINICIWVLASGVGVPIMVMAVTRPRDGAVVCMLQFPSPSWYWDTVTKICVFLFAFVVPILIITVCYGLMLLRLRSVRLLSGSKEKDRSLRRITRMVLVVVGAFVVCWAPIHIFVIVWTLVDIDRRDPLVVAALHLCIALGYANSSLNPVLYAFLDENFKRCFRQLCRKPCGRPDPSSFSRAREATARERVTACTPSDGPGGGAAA
Sequence of Opioid receptors; delta & kappa (Homo sapiens) (P41143 whole entry, looked up): as the sequence (P41143 whole entry) above
Sequence of Opioid receptors; delta & kappa (Homo sapiens) (P41145 whole entry, looked up): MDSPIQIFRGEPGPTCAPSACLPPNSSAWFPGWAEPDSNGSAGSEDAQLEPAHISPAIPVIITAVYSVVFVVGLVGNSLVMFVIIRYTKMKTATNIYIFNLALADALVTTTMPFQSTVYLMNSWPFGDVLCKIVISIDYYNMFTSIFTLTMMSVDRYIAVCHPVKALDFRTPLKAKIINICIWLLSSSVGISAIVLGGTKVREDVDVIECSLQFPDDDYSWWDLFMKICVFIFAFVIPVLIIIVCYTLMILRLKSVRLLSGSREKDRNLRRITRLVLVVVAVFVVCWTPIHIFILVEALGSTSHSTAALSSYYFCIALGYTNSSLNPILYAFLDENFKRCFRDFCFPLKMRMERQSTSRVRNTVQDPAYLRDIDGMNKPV
T2 sequence (P35372 whole entry): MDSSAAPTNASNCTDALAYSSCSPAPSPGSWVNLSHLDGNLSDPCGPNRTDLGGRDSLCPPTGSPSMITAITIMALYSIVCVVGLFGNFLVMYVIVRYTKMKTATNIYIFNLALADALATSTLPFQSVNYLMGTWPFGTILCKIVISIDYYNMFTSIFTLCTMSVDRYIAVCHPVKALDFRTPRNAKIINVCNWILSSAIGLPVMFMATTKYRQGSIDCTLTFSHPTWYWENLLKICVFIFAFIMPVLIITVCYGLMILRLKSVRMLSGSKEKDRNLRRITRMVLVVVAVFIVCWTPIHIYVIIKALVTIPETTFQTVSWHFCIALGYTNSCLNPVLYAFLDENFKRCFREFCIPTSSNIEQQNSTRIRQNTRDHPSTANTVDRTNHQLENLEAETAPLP
Sequence of Opioid receptors; mu & kappa (Homo sapiens) (P35372 whole entry, looked up): as the sequence (P35372 whole entry) above
Sequence of Opioid receptors; mu & kappa (Homo sapiens) (P41145 whole entry, looked up): as the sequence (P41145 whole entry, looked up) above
T1 sequence (P41145 whole entry): as the sequence (P41145 whole entry, looked up) above

SMILES | Ki [1] | Emax [2] | Ki [3] | Selectivity [4] | Selectivity [5] | EC50 [6] | Ki (Mu-type opioid receptor [7]) | IC50 (Mu-type opioid receptor [8]) | EC50 (Mu-type opioid receptor [9]) | NE [10] | Imax (Mu-type opioid receptor [11]) | Emax (Mu-type opioid receptor [12]) | NT [10] | IC50 [13]
O=C(CCC(=O)Oc1ccc2c(c1)[C@@]13CCCC[C@H]1[C@@H](C2)N(CC1CCC1)CC3)Oc1ccc2c(c1)[C@@]13CCCC[C@H]1[C@@H](C2)N(CC1CCC1)CC3 | 9.4 nM | 70% | 0.076 nM | 120 | 2 | 4.5 nM | 0.16 nM | 170 nM | 7.4 nM | inactive | 50% | 50% |  | 
O=C(Oc1ccc2c(c1)[C@@]13CCCC[C@H]1[C@@H](C2)N(CC1CCC1)CC3)c1ccc(C(=O)Oc2ccc3c(c2)[C@@]24CCCC[C@H]2[C@@H](C3)N(CC2CCC2)CC4)cc1 | 400 nM |  | 4.2 nM | 100 | 1 |  | 4.7 nM |  |  |  |  |  |  | 
COC(=O)CCCCCCCCC(=O)Oc1ccc2c(c1)[C@@]13CCCC[C@H]1[C@@H](C2)N(CC1CCC1)CC3 | 44 nM | 90% | 0.07 nM | 630 | 3 | 5.7 nM | 0.23 nM | 130 nM | 8 nM |  | 50% | 60% | inactive | 
O=C(CCCCCCCCCCC(=O)Oc1ccc2c(c1)[C@@]13CCCC[C@H]1[C@@H](C2)N(CC1CCC1)CC3)Oc1ccc2c(c1)[C@@]13CCCC[C@H]1[C@@H](C2)N(CC1CCC1)CC3 | 82 nM | 90% | 1.1 nM | 75 | 2 | 8.1 nM | 1.8 nM | 100 nM |  | inactive | 60% | 14% |  | 
O=C(Oc1ccc2c(c1)[C@@]13CCCC[C@H]1[C@@H](C2)N(CC1CCC1)CC3)c1cccc(C(=O)Oc2ccc3c(c2)[C@@]24CCCC[C@H]2[C@@H](C3)N(CC2CCC2)CC4)c1 | 920 nM |  | 3.4 nM | 270 | 1 |  | 3.3 nM |  |  |  |  |  |  | 
CN1CC[C@]23CCCC[C@H]2[C@H]1Cc1ccc(O)cc13 [LEVORPHANOL] |  |  | 2.3 nM |  |  |  |  |  |  |  |  |  |  | 
O=C(/C=C/C(=O)Oc1ccc2c(c1)[C@@]13CCCC[C@H]1[C@@H](C2)N(CC1CCC1)CC3)Oc1ccc2c(c1)[C@@]13CCCC[C@H]1[C@@H](C2)N(CC1CCC1)CC3 | 9.4 nM | 90% | 0.078 nM | 120 | 3 | 2.3 nM | 0.2 nM | 610 nM | 2.9 nM |  | 100% | 50% |  | 2400 nM
O=C(CCCCCCCC(=O)Oc1ccc2c(c1)[C@@]13CCCC[C@H]1[C@@H](C2)N(CC1CCC1)CC3)Oc1ccc2c(c1)[C@@]13CCCC[C@H]1[C@@H](C2)N(CC1CCC1)CC3 | 21 nM | 80% | 0.59 nM | 35 | 2 | 15 nM | 0.97 nM | 360 nM | 11 nM | inactive | 54% | 57% |  | 
O=C(CCCCCCC(=O)Oc1ccc2c(c1)[C@@]13CCCC[C@H]1[C@@H](C2)N(CC1CCC1)CC3)Oc1ccc2c(c1)[C@@]13CCCC[C@H]1[C@@H](C2)N(CC1CCC1)CC3 | 24 nM | 80% | 0.65 nM | 37 | 1 | 11 nM | 0.89 nM | 90 nM | 10 nM | inactive | 100% | 60% |  | 
O=C(CCCCCCCCC(=O)Oc1ccc2c(c1)[C@@]13CCCC[C@H]1[C@@H](C2)N(CC1CC1)CC3)Oc1ccc2c(c1)[C@@]13CCCC[C@H]1[C@@H](C2)N(CC1CC1)CC3 | 32 nM | 90% | 0.41 nM | 80 | 2 | 4.9 nM | 0.93 nM | 90 nM |  |  | 100% | 30% |  | 
c1cc2c(cc1OCCCCCCCCCCOc1ccc3c(c1)[C@@]14CCCC[C@H]1[C@@H](C3)N(CC1CCC1)CC4)[C@@]13CCCC[C@H]1[C@@H](C2)N(CC1CCC1)CC3 | 2500 nM |  | 120 nM | 20 | 0.5 |  | 66 nM |  |  |  |  |  |  | 
c1cc2c(cc1OCCCCOc1ccc3c(c1)[C@@]14CCCC[C@H]1[C@@H](C3)N(CC1CCC1)CC4)[C@@]13CCCC[C@H]1[C@@H](C2)N(CC1CCC1)CC3 | 730 nM |  | 18 nM | 40 | 2 |  | 29 nM |  |  |  |  |  |  | 
O=C(CCCCCCCCC(=O)Oc1ccc2c(c1)[C@@]13CCCC[C@H]1[C@@H](C2)N(CC1CCC1)CC3)Oc1ccc2c(c1)[C@@]13CCCC[C@H]1[C@@H](C2)N(CC1CCC1)CC3 | 4.2 nM | 60% | 0.049 nM | 90 | 2 | 0.85 nM | 0.09 nM | 16 nM | 1.3 nM | inactive | 60% | 50% |  | 
Oc1ccc2c(c1)[C@@]13CCCC[C@H]1[C@@H](C2)N(CC1CC1)CC3 |  |  |  |  |  |  |  |  |  |  | 50% |  |  | 
O=C(Oc1ccc2c(c1)[C@@]13CCCC[C@H]1[C@@H](C2)N(CC1CCC1)CC3)[C@H]1C[C@H]1C(=O)Oc1ccc2c(c1)[C@@]13CCCC[C@H]1[C@@H](C2)N(CC1CCC1)CC3 | 16 nM |  | 0.17 nM | 90 | 2 |  | 0.28 nM |  |  |  |  |  |  | 
O=C(CCCC(=O)Oc1ccc2c(c1)[C@@]13CCCC[C@H]1[C@@H](C2)N(CC1CCC1)CC3)Oc1ccc2c(c1)[C@@]13CCCC[C@H]1[C@@H](C2)N(CC1CCC1)CC3 | 80 nM |  | 1.2 nM | 70 | 3 |  | 3.3 nM |  |  |  |  |  |  | 
O=C(CCC(=O)Oc1ccc2c(c1)[C@@]13CCCC[C@H]1[C@@H](C2)N(CC1CC1)CC3)Oc1ccc2c(c1)[C@@]13CCCC[C@H]1[C@@H](C2)N(CC1CC1)CC3 | 3.8 nM | 70% | 0.1 nM | 40 | 1 | 3.3 nM | 0.14 nM | 1.8 nM |  |  | 60% | 10% |  | 
Oc1ccc2c(c1)[C@@]13CCCC[C@H]1[C@@H](C2)N(CCCCCCN1CC[C@]24CCCC[C@H]2[C@H]1Cc1ccc(O)cc14)CC3 | 370 nM |  | 50 nM | 7 | 1 |  | 52 nM |  |  |  |  |  |  | 
Oc1ccc2c(c1)[C@@]13CCCC[C@H]1[C@@H](C2)N(CCCN1CC[C@]24CCCC[C@H]2[C@H]1Cc1ccc(O)cc14)CC3 | 600 nM |  | 24 nM | 25 | 2 |  | 48 nM |  |  |  |  |  |  | 
Oc1ccc2c(c1)[C@@]13CCCC[C@H]1[C@@H](C2)N(CC1CCC1)CC3 [BUTORPHAN] |  |  | 0.079 nM |  |  | 1.3 nM |  |  |  |  |  |  |  | 
